Experimental data as given in ChEMBL document CHEMBL1137684, “Examination of growth inhibitory properties of synthetic chalcones for which antibacterial activity was predicted” (2009).
Converted amounts (≈) assume the structure as drawn. The source made the active and inactive calls. The rule behind the calls is not given here.

What was measured:
Staphylococcus aureus [1] = assay: Antibacterial activity against Staphylococcus aureus Rosenbach 209 after 48 hrs by agar well diffusion method; assay type: functional
How it was run: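 Agar-well diffusion on meat-peptone agar. Read-out was the diameter of the inhibition zone, with ≥15 mm taken as active. Pure solvent served as the control.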

Staphylococcus aureus [2] = assay: Antibacterial activity against Staphylococcus aureus Rosenbach 209 after 24 hrs by serial dilution method; assay type: functional; details: Rosenbach 209, 24 h
How it was run: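 Serial dilution of each chalcone in meat-peptone broth in tubes. Each tube was inoculated with bacterial suspension at 10⁵ cells/ml and incubated at 37 °C for 24 h. MIC was the lowest dilution with no visible growth compared with inoculated drug-free broth.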

Escherichia coli = assay: Antibacterial activity against Escherichia coli WF+; assay type: functional, organism-based

| MIC (Staphylococcus aureus [2]) | Structure (SMILES) | diameter of the inhibition zone (DIZ) (Staphylococcus aureus [1]) | Activity (Escherichia coli) |
| --- | --- | --- | --- |
| 250 µg/mL (≈ 987 µM) | O=C(/C=C/c1ccc([N+](=O)[O-])cc1)c1ccccc1 | 17 mm | inactive |
| 500 µg/mL (≈ 1570 µM) | COc1cc(/C=C/C(=O)c2ccc(Cl)cc2)cc(OC)c1O | 19 mm | inactive |
| 500 µg/mL (≈ 1600 µM) | COc1cc(C(=O)/C=C/c2ccc(C)cc2)cc(OC)c1OC | 0 mm | inactive |
| 62.5 µg/mL (≈ 279 µM) | O=C(/C=C/c1ccccc1O)c1ccccc1 | 22 mm | inactive |
| 250 µg/mL (≈ 1110 µM) | O=C(/C=C/c1cccc(O)c1)c1ccccc1 [3-HYDROXY CHALCONE] | 20 mm | inactive |
| 250 µg/mL (≈ 983 µM) | COc1ccc(/C=C/C(=O)c2ccccc2)cc1O | 0 mm | inactive |
| 125 µg/mL (≈ 600 µM) | O=C(/C=C/c1ccccc1)c1ccccc1 [CHALCONE] | 29 mm | inactive |
| 500 µg/mL (≈ 1950 µM) | Cc1ccc(/C=C/C(=O)c2ccc(Cl)cc2)cc1 | 0 mm | inactive |
| 500 µg/mL (≈ 2140 µM) | N#Cc1ccc(/C=C/C(=O)c2ccccc2)cc1 | 16 mm | inactive |
| 500 µg/mL (≈ 1540 µM) | COc1cc(C(=O)/C=C/C=C/c2ccccc2)cc(OC)c1OC | 19 mm | inactive |
| 125 µg/mL (≈ 492 µM) | COc1cccc(/C=C/C(=O)c2ccccc2)c1O | 19 mm | inactive |
| 250 µg/mL (≈ 866 µM) | COc1cc(/C=C/C(=O)c2ccc(Cl)cc2)ccc1O | 21 mm | inactive |
| 500 µg/mL (≈ 1880 µM) | CC(=O)Nc1ccc(/C=C/C(=O)c2ccccc2)cc1 | 0 mm | inactive |
| 62.5 µg/mL (≈ 182 µM) | COc1cc(C(=O)/C=C/c2ccc([N+](=O)[O-])cc2)cc(OC)c1OC | 0 mm | inactive |
| 125 µg/mL (≈ 483 µM) | O=C(/C=C/c1ccc(O)cc1)c1ccc(Cl)cc1 | 31 mm | inactive |
| 62.5 µg/mL (≈ 188 µM) | COc1cc(C(=O)/C=C/c2ccc(Cl)cc2)cc(OC)c1OC | 0 mm | inactive |
| 500 µg/mL (≈ 2100 µM) | COc1ccc(/C=C/C(=O)c2ccccc2)cc1 [4-METHOXY CHALCONE] | 0 mm | inactive |
| 125 µg/mL (≈ 483 µM) | O=C(/C=C/c1ccccc1O)c1ccc(Cl)cc1 | 20 mm | inactive |
| 62.5 µg/mL (≈ 216 µM) | COc1ccc(/C=C/C(=O)c2ccc(Cl)cc2)cc1O | 0 mm | inactive |
| 250 µg/mL (≈ 825 µM) | O=C(/C=C/c1ccc(Cl)cc1)/C=C/c1ccc(Cl)cc1 | 0 mm | inactive |
| 62.5 µg/mL (≈ 193 µM) | COc1cc(C(=O)/C=C/c2ccc(C#N)cc2)cc(OC)c1OC | 0 mm | inactive |
| 500 µg/mL (≈ 1590 µM) | COc1cc(C(=O)/C=C/c2cccc(O)c2)cc(OC)c1OC | 0 mm | inactive |
| 500 µg/mL (≈ 1590 µM) | COc1cc(C(=O)/C=C/c2ccc(O)cc2)cc(OC)c1OC | 0 mm | inactive |
| 500 µg/mL (≈ 1450 µM) | COc1cc(/C=C/C(=O)c2cc(OC)c(OC)c(OC)c2)ccc1O | 0 mm | inactive |
| 250 µg/mL (≈ 603 µM) | COc1cc(/C=C/C(=O)/C=C/c2cc(OC)c(OC)c(OC)c2)cc(OC)c1OC | 0 mm | inactive |
| 500 µg/mL (≈ 1750 µM) | CN(C)c1ccc(/C=C/C(=O)c2ccc(Cl)cc2)cc1 | 0 mm | inactive |

| MIC (Staphylococcus aureus [2]) | Structure (SMILES) | diameter of the inhibition zone (DIZ) (Staphylococcus aureus [1]) | Activity (Escherichia coli) |
| --- | --- | --- | --- |
| 500 µg/mL (≈ 1450 µM) | COc1ccc(/C=C/C(=O)c2cc(OC)c(OC)c(OC)c2)cc1O | 0 mm | inactive |
| 250 µg/mL (≈ 866 µM) | COc1cccc(/C=C/C(=O)c2ccc(Cl)cc2)c1O | 0 mm | inactive |
| 125 µg/mL (≈ 483 µM) | O=C(/C=C/c1cccc(O)c1)c1ccc(Cl)cc1 | 25 mm | inactive |
| 500 µg/mL (≈ 1460 µM) | COc1cc(C(=O)/C=C/c2ccc(N(C)C)cc2)cc(OC)c1OC | 0 mm | inactive |
| 500 µg/mL (≈ 1750 µM) | O=C(/C=C/C=C/c1ccccc1)/C=C/C=C/c1ccccc1 | 0 mm | inactive |
| 125 µg/mL (≈ 557 µM) | O=C(/C=C/c1ccc(O)cc1)c1ccccc1 [4-HYDROXYCHALCONE] | 19 mm | inactive |
| 500 µg/mL (≈ 1800 µM) | O=C(/C=C/c1ccc(Cl)cc1)c1ccc(Cl)cc1 [4',4-DICHLOROCHALCONE] | 0 mm | inactive |
| 500 µg/mL (≈ 1520 µM) | COc1ccc(/C=C/C(=O)c2cc(OC)c(OC)c(OC)c2)cc1 | 0 mm | inactive |
| 500 µg/mL (≈ 2060 µM) | O=C(/C=C/c1ccc(Cl)cc1)c1ccccc1 [4-CHLORO CHALCONE] | 0 mm | inactive |
| 250 µg/mL (≈ 838 µM) | COc1cc(C(=O)/C=C/c2ccccc2)cc(OC)c1OC | 0 mm | inactive |
| 500 µg/mL (≈ 1590 µM) | COc1cc(C(=O)/C=C/c2ccccc2O)cc(OC)c1OC | 0 mm | inactive |
| 500 µg/mL (≈ 1650 µM) | O=C(/C=C/c1cc([N+](=O)[O-])ccc1O)c1ccc(Cl)cc1 | 0 mm | inactive |
| 125 µg/mL (≈ 455 µM) | O=C(/C=C/c1ccc(O)c(O)c1)c1ccc(Cl)cc1 | 19 mm | inactive |
| 500 µg/mL (≈ 2130 µM) | O=C(/C=C/C=C/c1ccccc1)c1ccccc1 | 0 mm | inactive |
| 500 µg/mL (≈ 1860 µM) | O=C(/C=C/C=C/c1ccccc1)c1ccc(Cl)cc1 | 0 mm | inactive |
| 125 µg/mL (≈ 520 µM) | O=C(/C=C/c1ccc(O)c(O)c1)c1ccccc1 | 21 mm | inactive |
| 500 µg/mL (≈ 2060 µM) | O=C(/C=C/c1ccccc1)c1ccc(Cl)cc1 | 0 mm | inactive |
| 500 µg/mL (≈ 1410 µM) | COc1cc(C(=O)/C=C/c2ccc(NC(C)=O)cc2)cc(OC)c1OC | 0 mm | inactive |
| 250 µg/mL (≈ 934 µM) | N#Cc1ccc(/C=C/C(=O)c2ccc(Cl)cc2)cc1 | 21 mm | inactive |
| 500 µg/mL (≈ 1990 µM) | CN(C)c1ccc(/C=C/C(=O)c2ccccc2)cc1 | 0 mm | inactive |
| 500 µg/mL (≈ 2250 µM) | Cc1ccc(/C=C/C(=O)c2ccccc2)cc1 | 0 mm | inactive |
| 500 µg/mL (≈ 1970 µM) | COc1cc(/C=C/C(=O)c2ccccc2)ccc1O | 0 mm | inactive |
| 500 µg/mL (≈ 1830 µM) | COc1ccc(/C=C/C(=O)c2ccc(Cl)cc2)cc1 | 0 mm | inactive |
| 250 µg/mL (≈ 869 µM) | O=C(/C=C/c1ccc([N+](=O)[O-])cc1)c1ccc(Cl)cc1 | 17 mm | inactive |
| 500 µg/mL (≈ 1670 µM) | CC(=O)Nc1ccc(/C=C/C(=O)c2ccc(Cl)cc2)cc1 | 0 mm | inactive |
